In ChEMBL document CHEMBL2401669, “Discovery and structure-activity relationships of ent-Kaurene diterpenoids as potent and selective 11β-HSD1 inhibitors: potential impact in diabetes” (Eur J Med Chem, 2013):

Columns and labels:
[1] = target: 11-beta-hydroxysteroid dehydrogenase 1 (Mus musculus, UniProt P50172); test: Inhibition of mouse 11beta-HSD1 expressed in HEK293 cell microsomes assessed as inhibition of [3H]cortisone conversion to [3H]cortisol by scintillation proximity assay; set-up: species or system Microsome
Sequence of 11-beta-hydroxysteroid dehydrogenase 1 (Mus musculus, UniProt P50172) (P50172 whole entry): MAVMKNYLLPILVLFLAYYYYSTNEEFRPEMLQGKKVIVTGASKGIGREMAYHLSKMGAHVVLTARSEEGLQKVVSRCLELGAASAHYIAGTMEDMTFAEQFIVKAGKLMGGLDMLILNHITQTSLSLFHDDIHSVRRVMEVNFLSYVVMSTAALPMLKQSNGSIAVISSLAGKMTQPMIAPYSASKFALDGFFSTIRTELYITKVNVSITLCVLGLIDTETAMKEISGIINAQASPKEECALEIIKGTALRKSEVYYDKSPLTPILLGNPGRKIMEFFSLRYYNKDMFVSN
Outline: (§1)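 Enzyme source: microsomal fraction from HEK-293 cells stably transfected with 11β-HSD1 (human or mouse), incubated with NADPH and [3H]cortisone. The [3H]cortisol product is captured by a monoclonal antibody on protein A-coated SPA beads. IC50 is averaged over at least two independent experiments, at least duplicate per concentration.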

[2] = target: T1, 11-beta-hydroxysteroid dehydrogenase type 2 (Mus musculus, UniProt P51661); test: Inhibition of mouse 11beta-HSD2
T1 sequence (P51661 whole entry): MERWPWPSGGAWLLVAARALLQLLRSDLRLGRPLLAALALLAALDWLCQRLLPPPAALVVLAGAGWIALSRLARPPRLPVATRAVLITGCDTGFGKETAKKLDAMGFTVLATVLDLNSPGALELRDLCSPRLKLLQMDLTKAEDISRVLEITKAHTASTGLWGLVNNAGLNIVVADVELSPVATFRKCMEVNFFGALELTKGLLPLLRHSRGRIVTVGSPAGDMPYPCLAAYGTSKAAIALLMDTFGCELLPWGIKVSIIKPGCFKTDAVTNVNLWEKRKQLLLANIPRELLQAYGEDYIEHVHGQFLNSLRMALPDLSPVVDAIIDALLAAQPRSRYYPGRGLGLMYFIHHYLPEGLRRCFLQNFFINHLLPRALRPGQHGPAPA
Outline: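 Scintillation proximity assay using microsomes containing mouse 11β-HSD2. IC50 is averaged over at least two independent experiments, with at least two replicates per concentration.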

Mus musculus = organism: Mus musculus; test: Selectivity ratio of IC50 for mouse 11beta-HSD2 to IC50 for mouse 11beta-HSD1
Outline: (§2)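 Ratio of 11β-HSD2 IC50 to 11β-HSD1 IC50 for the same species (mouse or human). Both IC50s come from microsome-based scintillation proximity assays, averaged over at least two independent experiments with at least duplicate wells per concentration. Only compounds exceeding 50% inhibition in the primary screen were evaluated.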

[3] = target: 11-beta-hydroxysteroid dehydrogenase 1 (Mus musculus) (UniProt P50172); test: Inhibition of mouse 11beta-HSD1 expressed in HEK293 cell microsomes assessed as inhibition of [3H]cortisone conversion to [3H]cortisol at 1 uM by scintillation proximity assay; settings: Microsome
Sequence of 11-beta-hydroxysteroid dehydrogenase 1 (Mus musculus) (P50172 whole entry, looked up): as the sequence (P50172 whole entry) above
Outline: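 Primary single-concentration screen in the SPA. Mouse 11β-HSD1 HEK-293 stable-transfectant microsomes are incubated with NADPH and [3H]cortisone, and [3H]cortisol is captured by antibody-coupled protein A SPA beads. Inhibitory ratio is the average of two determinations, with deviation from the average of 10% of the average value.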

[4] = target: T2, 11-beta-hydroxysteroid dehydrogenase 1 (Homo sapiens, UniProt P28845); test: Inhibition of human 11beta-HSD1 expressed in HEK293 cell microsomes assessed as inhibition of [3H]cortisone conversion to [3H]cortisol by scintillation proximity assay; set-up: species or system Microsome; outline: as §1
T2 sequence (P28845 whole entry): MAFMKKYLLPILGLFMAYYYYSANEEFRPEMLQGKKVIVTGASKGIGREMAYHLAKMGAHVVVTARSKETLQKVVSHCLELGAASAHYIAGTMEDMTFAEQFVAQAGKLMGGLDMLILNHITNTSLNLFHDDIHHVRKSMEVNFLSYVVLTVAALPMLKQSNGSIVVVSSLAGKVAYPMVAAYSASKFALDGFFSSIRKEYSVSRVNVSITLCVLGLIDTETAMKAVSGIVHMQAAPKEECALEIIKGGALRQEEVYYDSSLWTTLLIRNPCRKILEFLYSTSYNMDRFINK

Homo sapiens = organism: Homo sapiens; test: selectivity ratio of IC50 for human 11beta-HSD2 to IC50 for human 11beta-HSD1; outline: as §2
[5] = target: T3, 11-beta-hydroxysteroid dehydrogenase type 2 (Homo sapiens, UniProt P80365); test: Inhibition of human 11beta-HSD2
T3 sequence (P80365 whole entry): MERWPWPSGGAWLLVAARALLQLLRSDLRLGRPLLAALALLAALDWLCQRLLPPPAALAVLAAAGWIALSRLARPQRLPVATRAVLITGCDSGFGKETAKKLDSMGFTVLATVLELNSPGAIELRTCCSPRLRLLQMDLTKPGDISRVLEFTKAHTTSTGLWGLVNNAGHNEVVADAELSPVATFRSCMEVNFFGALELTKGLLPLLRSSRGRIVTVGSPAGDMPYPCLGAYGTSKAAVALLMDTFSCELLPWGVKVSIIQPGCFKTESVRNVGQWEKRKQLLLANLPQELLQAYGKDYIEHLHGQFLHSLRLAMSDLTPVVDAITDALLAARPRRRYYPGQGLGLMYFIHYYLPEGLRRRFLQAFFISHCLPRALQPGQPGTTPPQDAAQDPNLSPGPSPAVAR

[6] = target: 11-beta-hydroxysteroid dehydrogenase 1 (Rattus norvegicus, UniProt P16232); test: Inhibition of rat 11beta-HSD1
Sequence of 11-beta-hydroxysteroid dehydrogenase 1 (Rattus norvegicus, UniProt P16232) (P16232 whole entry): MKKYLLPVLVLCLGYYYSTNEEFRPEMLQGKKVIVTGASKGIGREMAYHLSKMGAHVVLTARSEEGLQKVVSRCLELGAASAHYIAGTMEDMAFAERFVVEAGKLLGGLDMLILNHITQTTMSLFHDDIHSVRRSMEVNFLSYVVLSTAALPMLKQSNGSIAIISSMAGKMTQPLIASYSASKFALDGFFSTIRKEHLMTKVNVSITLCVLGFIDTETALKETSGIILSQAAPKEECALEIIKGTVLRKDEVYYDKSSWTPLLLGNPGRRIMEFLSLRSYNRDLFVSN

[7] = target: T2, 11-beta-hydroxysteroid dehydrogenase 1; test: Inhibition of human 11beta-HSD1
Outline: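 Scintillation proximity assay on microsomes from HEK-293 cells stably transfected with human 11β-HSD1. Microsomes were incubated with NADPH and [3H]cortisone. The [3H]cortisol formed was captured by a monoclonal antibody on protein A-coated SPA beads. Compounds were first screened at […]; those giving over 50% inhibition went on to full IC50 determination. Each value comes from at least two independent experiments, with duplicates or more at each concentration.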

Structure (SMILES)	IC50 [1]	IC50 [2]	Ratio IC50 (Mus musculus)	inhibition [3]	IC50 [4]	Ratio IC50 (Homo sapiens)	IC50 [5]	IC50 [6]	IC50 [7]
C=C1C[C@@]23CC[C@H]4[C@@](C)(CCC[C@@]4(C)C(=O)O)[C@@H]2CC[C@@H]1C3 [KAURENOIC ACID]	0.357 µM	500 µM	1400	82.4%	–	–	–	–	–
C=C1[C@H]2CC[C@H]3[C@]4(C)CCC[C@@](C)(C(=O)O)[C@H]4CC[C@]3(C2)[C@H]1O	0.259 µM	> 100 µM	> 387	55.5%	> 1 µM	–	–	–	–
C[C@@]12CCC[C@@](C)(C(=O)O)[C@H]1CC[C@@]13C[C@H](CC[C@H]12)[C@@](O)(CO)C3	3.22 µM	> 1000 µM	> 311	–	1.24 µM	> 809	> 1000 µM	–	–
C[C@@]1(CO)CCC[C@]2(C)[C@@H]1CC[C@@]13C[C@H](CC[C@H]12)[C@@](O)(CO)C3	2.81 µM	> 1000 µM	> 357	–	0.91 µM	> 1100	> 1000 µM	–	–
C=C1C[C@@]23CC[C@@H]4[C@](C)(CO)CCC[C@@]4(C)[C@@H]2CC[C@H]1C3	1.55 µM	> 1000 µM	> 640	20.4%	1.42 µM	7	10 µM	–	–
C[C@@H]1CC(n2c(=O)[nH]c3ccccc32)C[C@@H](C)N1C(=O)c1cc(Cl)c(N)c(Cl)c1 (stereo not given in full)	–	–	–	–	–	–	–	0.039 µM	0.022 µM
